Assay results reported in paper PMC3777810 (Journal of medicinal chemistry, 2013).
Entries after “also recorded” stand apart in the source; their conditions may differ. Where a name gives a salt, the structure may show the parent alone.

What was measured:
human GSK-3β = human GSK-3β (Homo sapiens, UniProt P49841); experiment: GSK-3β inhibition, phosphorylation of primed substrate; type: biochemical
[1] = test system: MA-10 mouse tumor Leydig cells; experiment: Steroidogenesis assay: progesterone production by RIA; type: cell-based; conditions: for stimulation of progesterone production: 100 μM; for stimulation of progesterone production / progesterone production: 2 h incubation, RIA; for progesterone production: all tested concentrations (0–100 μM); for time of first maximum steroid production: 50 μM, 0–120 min, biphasic time response
How it was run: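 Cells were plated at 2.5 × 10^4 per well, left to adhere 18 h, washed with PBS, then given serum-free medium with 0–100 μM test compound from DMSO stocks (final DMSO <0.02%; controls matched). Incubation was 2 h, or 0–120 min at 50 μM (n=2). Medium progesterone was measured by RIA with anti-progesterone antisera and normalized to well protein (Bradford, BSA standard).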

[2] = test system: MA-10 mouse tumor Leydig cells; experiment: Cellular toxicity by MTT assay; type: cell-based; conditions: 100 μM, 2 h
How it was run: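 MA-10 mouse Leydig tumor cells were grown in DMEM/F-12 Ham with 5% fetal bovine serum and 2.5% heat-inactivated horse serum. They were exposed to test compound for 2 h, at 100 μM or over 0.1–100 μM, and toxicity was read by MTT. Single-concentration data are mean ± S.E.M. (n=3), compared by one-way ANOVA with Newman-Keuls post-test. Dose curves were fitted by nonlinear regression.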

mouse model of mania = conditions: amphetamine and chlordiazepoxide induced; cited from earlier work
C57BL/6 mice = experiment: SmartCube behavioral assay; type: in vivo, mouse; conditions: for SmartCube signature after chronic administration: 50 mg/kg i.p. once a day for 13 days; for SmartCube signature after a single dose: 50 mg/kg i.p., day 1, 15 min after dose
How it was run: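 Mice received test compound at 50 mg/kg i.p. once daily for 13 days, dosed 15 min before a session presenting multiple challenges, with at least 12 mice per group. Behavioral features were analyzed by computer algorithms and data mining. They were compared with a database of signatures from reference antipsychotics, anxiolytics and antidepressants.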

human GSK-3β, sequence (P49841 whole entry): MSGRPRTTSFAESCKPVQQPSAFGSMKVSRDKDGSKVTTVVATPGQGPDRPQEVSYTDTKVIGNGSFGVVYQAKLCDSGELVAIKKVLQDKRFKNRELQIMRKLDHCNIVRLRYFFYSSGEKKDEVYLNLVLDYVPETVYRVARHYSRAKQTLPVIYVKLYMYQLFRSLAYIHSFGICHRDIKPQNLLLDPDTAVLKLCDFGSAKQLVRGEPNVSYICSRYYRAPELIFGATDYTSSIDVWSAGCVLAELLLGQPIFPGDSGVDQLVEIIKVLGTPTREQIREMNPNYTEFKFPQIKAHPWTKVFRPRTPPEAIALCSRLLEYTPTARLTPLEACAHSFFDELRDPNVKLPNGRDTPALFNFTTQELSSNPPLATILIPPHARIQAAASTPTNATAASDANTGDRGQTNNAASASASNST

What does the source list for Cn1cc(C2=C(c3coc4ccccc34)C(=O)NC2=O)c2cc(Br)cnc21 [Compound 13, 3-(Benzofuran-3-yl)-4-(5-bromo-1-methyl-1H-pyrrolo[2,3-b]pyridin-3-yl)-1H-pyrrole-2,5-dione]?
IC50 (human GSK-3β): 5 nM; stimulation of progesterone production [1]: bioactive in stimulating progesterone production; cellular toxicity (MTT) [2]: either low or no apparent toxicity

With COc1cc2c(C3=C(c4coc5ccccc45)C(=O)NC3=O)cn(C)c2cn1 [Compound 17, 3-(Benzofuran-3-yl)-4-(5-methoxy-1-methyl-1H-pyrrolo[2,3-c]pyridin-3-yl)-1H-pyrrole-2,5-dione] as the compound, how does the progesterone production [1] read?
Its progesterone production is < 30 ng progesterone/mg protein.

Which results are given for O=C1NC(=O)C(c2cn3c4c(cc(Br)cc24)CNCC3)=C1c1coc2ccccc12 [Compound 26, 3-(Benzofuran-3-yl)-4-(9-bromo-1,2,3,4-tetrahydro-[1,4]diazepino[6,7,1-hi]indol-7-yl)-1H-pyrrole-2,5-dione trifluoroacetate]?
stimulation of progesterone production [1]: bioactive in stimulating progesterone production; cellular toxicity (MTT) [2]: toxic to the MA-10 cells

What does the source list for COCCc1cccc2c(C3=C(c4coc5ccccc45)C(=O)NC3=O)cn(CCOC)c12 [Compound 23, 3-(Benzofuran-3-yl)-4-(1,7-bis(2-methoxyethyl)-1H-indol-3-yl)-1H-pyrrole-2,5-dione]?
progesterone production [1]: < 30 ng progesterone/mg protein; cellular toxicity (MTT) [2]: low, but observable signs of cytotoxicity

With Cn1cc(C2=C(c3coc4ccccc34)C(=O)NC2=O)c2cc(Br)ccc21 [Compound 1, 3-(benzofuran-3-yl)-4-(5-bromo-1-methyl-1H-indol-3-yl)-1H-pyrrole-2,5-dione] as the compound, how does the “time of first maximum steroid production” value [1] read?
Its value is at most 15 min.

And the “stimulation of progesterone production” value [1]?
The value was “bioactive in stimulating progesterone production”.

What about the “cellular toxicity (MTT)” value [2] of the same compound?
Its value is “either low or no apparent toxicity”.

What about the effect on hyperactivity (mouse model of mania) of the same compound?
Its effect on hyperactivity is “attenuates hyperactivity”.

What about the “SmartCube signature after chronic administration” value (C57BL/6 mice) of the same compound?
The value was “predicting anxiolytic-like activity”.

What about the “SmartCube signature after a single dose” value (C57BL/6 mice) of the same compound?
Its value is “Neither compound demonstrated any classified behavioral activity”.

What does the source list for COCCn1cc(C2=C(c3coc4ccccc34)C(=O)NC2=O)c2cccnc21 [Compound 16, 3-(Benzofuran-3-yl)-4-(1-(2-methoxyethyl)-1H-pyrrolo[2,3-b]pyridin-3-yl)-1H-pyrrole-2,5-dione]?
progesterone production [1]: < 30 ng progesterone/mg protein; cellular toxicity (MTT) [2]: low, but observable signs of cytotoxicity

Which results are given for COCCc1cccc2c(C3=C(c4coc5ccccc45)C(=O)NC3=O)cn(C)c12 [Compound 21, 3-(Benzofuran-3-yl)-4-(7-(2-methoxyethyl)-1-methyl-1H-indol-3-yl)-1H-pyrrole-2,5-dione]?
stimulation of progesterone production [1]: bioactive in stimulating progesterone production; cellular toxicity (MTT) [2]: either low or no apparent toxicity

What does the source list for COCCn1cc(C2=C(c3coc4ccccc34)C(=O)NC2=O)c2cc(Br)cnc21 [Compound 14, 3-(Benzofuran-3-yl)-4-(5-bromo-1-(2-methoxyethyl)-1H-pyrrolo[2,3-b]pyridin-3-yl)-1Hpyrrole-2,5-dione]?
stimulation of progesterone production [1]: bioactive in stimulating progesterone production; cellular toxicity (MTT) [2]: either low or no apparent toxicity

With O=C1NC(=O)C(c2cn3c4c(cc(F)cc24)CN(C(=O)N2CCOCC2)CC3)=C1c1coc2ccccc12 [Compound 31, 3-(Benzofuran-3-yl)-4-(9-fluoro-2-(morpholine-4-carbonyl)-1,2,3,4-tetrahydro-[1,4]diazepino[6,7,1-hi]indol-7-yl)-1H-pyrrole-2,5-dione] as the compound, how does the “cellular toxicity (MTT)” value [2] read?
The value was “significantly more cytotoxic”.

Which “stimulation of progesterone production” value [1] does the source give for COCCn1cc(C2=C(c3coc4ccccc34)C(=O)NC2=O)c2cc(F)c(F)cc21 [Compound 12, 3-(Benzofuran-3-yl)-4-(5,6-difluoro-1-(2-methoxyethyl)-1H-indol-3-yl)-1H-pyrrole-2,5-dione] here?
The value was “bioactive in stimulating progesterone production”.

What about the “cellular toxicity (MTT)” value [2] of the same compound?
The value was “significantly more cytotoxic; also recorded: toxic to the MA-10 cells”.

Which progesterone production [1] does the source give for Cn1cc(C2=C(c3cnc4ccccn34)C(=O)NC2=O)c2cc(Br)ccc21 [Compound 20, 3-(5-Bromo-1-methyl-1H-indol-3-yl)-4-(imidazo[1,2-a]pyridin-3-yl)-1H-pyrrole-2,5-dione trifluoroacetate] here?
Its progesterone production is < 30 ng progesterone/mg protein.

With O=C1NC(=O)C(c2cn3c4c(cc(F)cc24)CNCC3)=C1c1coc2ccccc12 [Compound 25, 3-(Benzofuran-3-yl)-4-(9-fluoro-1,2,3,4-tetrahydro-[1,4]diazepino[6,7,1-hi]indol-7-yl)-1H-pyrrole-2,5-dione trifluoroacetate] as the compound, how does the progesterone production [1] read?
Its progesterone production is < 30 ng progesterone/mg protein.

Which IC50 (human GSK-3β) does the source give for Cn1cc(C2=C(c3cnc4ccccn34)C(=O)NC2=O)c2cc3c(cc21)OCO3 [Compound 19, 3-(Imidazo[1,2-a]pyridin-3-yl)-4-(5-methyl-5H-[1,3]dioxolo[4,5-f]indol-7-yl)-1H-pyrrole-2,5-dione trifluoroacetate] here?
Its IC50 is 5 nM.

For O=C1NC(=O)C(c2cn3c4c(cc(F)cc24)CN(C(=O)N2CCC(N4CCCCC4)CC2)CC3)=C1c1coc2ccccc12 [Compound 30, 3-(2-([1,4’-Bipiperidine]-1’-carbonyl)-9-fluoro-1,2,3,4-tetrahydro-[1,4]diazepino[6,7,1-hi]indol-7-yl)-4-(benzofuran-3-yl)-1H-pyrrole-2,5-dione trifluoroacetate], which “cellular toxicity (MTT)” value [2] is on record?
The value was “significantly more cytotoxic”.

Which “time of first maximum steroid production” value [1] does the source give for COCCn1cc(C2=C(c3coc4ccccc34)C(=O)NC2=O)c2ccccc21 [Compound 9, 3-(Benzofuran-3-yl)-4-(1-(2-methoxyethyl)-1H-indol-3-yl)-1H-pyrrole-2,5-dione] here?
Its value is at most 15 min.

What about the “stimulation of progesterone production” value [1] of the same compound?
Its value is “bioactive in stimulating progesterone production”.

And the “cellular toxicity (MTT)” value [2]?
Its value is “either low or no apparent toxicity”.

And the “SmartCube signature after chronic administration” value (C57BL/6 mice)?
Its value is “predicting anxiolytic-like activity”.

And the “SmartCube signature after a single dose” value (C57BL/6 mice)?
The value was “Neither compound demonstrated any classified behavioral activity”.
